IC50, Activity and inhibition data for one compound are collected here from ChEMBL document CHEMBL1154830, “A beta-carboline alkaloid from the Papua New Guinea marine sponge hyrtios reticulatus” (J Nat Prod, 2010).

≈ marks a conversion by molar mass, not a printed value. Calls of active or inactive are those of the source. The rule behind the calls is not given here. Where only a bound is given, the exact number is not on record here.

One experiment has as its system UACC-257. The experiment can be described thus: Cytotoxic activity against human UACC257 cells after 96 hrs by luminescent cell viability assay. The experiment is classed as functional, cell-based. As to conditions: UACC-257, 96 h.
The subject of another experiment is MDA-MB-435. The experiment can be described thus: Cytotoxic activity against human MDA-MB-435 cells after 96 hrs by luminescent cell viability assay. The experiment is classed as functional, cell-based. As to conditions: MDA-MB-435, 96 h.
Another experiment deals with SR. The experiment is described as follows: Cytotoxic activity against human SR cells after 96 hrs by luminescent cell viability assay. The class given is functional, cell-based.
Experiment [1] has as its system HeLa. The experiment can be described thus: Cytotoxicity against human HeLa cells assessed as nuclear blebbing at 230 uM after 24 hrs by hoechst 33342 staining method. The experiment is classed as functional, cell-based. The method in brief: (§1)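 HeLa cells plated at 1500 cells/well and held overnight at 37 °C, 5% CO2, then compound pinned in. After 24 h, fixed in 4% formaldehyde for 20 min, permeabilized with 0.5% Triton X-100 in PBS for 10 min and blocked. Actin stained with rhodamine-phalloidin for 20 min and DNA with Hoechst 33342.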

Experiment [2] has as its system HeLa. The experiment is described as follows: Cytotoxicity against human HeLa cells at 230 uM after 24 hrs. The class given is functional. The procedure, abridged: as §1
Experiment [3] is described as follows: Cytotoxic activity against human H522-T1 cells after 96 hrs by luminescent cell viability assay. The class given is functional, cell-based. As to conditions: H522-T1, 96 h.
In experiment [4] the test system is HeLa. The experiment is described as follows: Cytotoxicity against human HeLa cells assessed as disruption of cytoskeleton at 230 uM after 24 hrs by rhodamine-phalloidin staining method. The class given is functional, cell-based. The procedure, abridged:
as §1

The next experiment concerns HCC 2998. The experiment can be described thus: Cytotoxic activity against human HCC2998 cells after 96 hrs by luminescent cell viability assay. The experiment is classed as functional, cell-based. The following applies: HCC 2998, 96 h.
Another experiment deals with HT-29. The experiment is described as follows: Cytotoxic activity against human HT-29 cells after 96 hrs by luminescent cell viability assay. The experiment is classed as functional, cell-based. As to conditions: HT-29, 96 h. The procedure, abridged:
(§2)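 Cells in 96-well plates grown without compound or with continuous exposure to 1.5–50,000 nM test compound for 96 h. Growth read by CellTiter-Glo luminescence. IC50 is the concentration giving 50% growth inhibition relative to untreated cells. Two separate replicate experiments.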

The next experiment concerns NCI-H460. The experiment can be described thus: Cytotoxic activity against human H460 cells after 96 hrs by luminescent cell viability assay. The class given is functional, cell-based. As to conditions: NCI-H460, 96 h. The procedure, abridged: as §2
The next experiment relates to BT-549. The experiment can be described thus: Cytotoxic activity against human BT549 cells after 96 hrs by luminescent cell viability assay. The experiment is classed as functional, cell-based. The following applies: BT-549, 96 h. The procedure, abridged: as §2
The next experiment relates to OVCAR-5. The experiment is described as follows: Cytotoxic activity against human OVCAR5 cells after 96 hrs by luminescent cell viability assay. The experiment is classed as functional, cell-based. The following applies: OVCAR-5, 96 h.
The subject of a further experiment is SF-539. The experiment is described as follows: Cytotoxic activity against human SF539 cells after 96 hrs by luminescent cell viability assay. As to conditions: SF-539, 96 h. The class given is functional, cell-based.
The subject of a further experiment is DU-145. The experiment can be described thus: Cytotoxic activity against human DU145 cells after 96 hrs by luminescent cell viability assay. The class given is functional, cell-based. As to conditions: DU-145, 96 h. The procedure, abridged:
as §2

Another experiment deals with U-937. The experiment is described as follows: Cytotoxic activity against human U937 cells after 96 hrs by luminescent cell viability assay. The following applies: U-937, 96 h. The class given is functional, cell-based.
The next experiment relates to MCF7. The experiment can be described thus: Cytotoxic activity against human MCF7 cells after 96 hrs by luminescent cell viability assay. The class given is functional, cell-based. The following applies: MCF7, 96 h.

A word on the IC50: it is the midpoint of a concentration-inhibition curve. A word on the inhibition: it is the drop in the measured response relative to a control, in per cent. A high value points to a strong effect. For `O=C(O)c1cc2c([nH]c3ccc(O)cc32)c(C(=O)c2c[nH]cn2)n1` [HYRTIOCARBOLIN], the 50% inhibitory concentration (IC50) in the experiment with UACC-257 is over 50 µg/mL; with MDA-MB-435, 3 µg/mL (≈ 9.31 µM); in the experiment with SR it was over 50 µg/mL; in experiment [3], 1.2 µg/mL (≈ 3.72 µM); in the experiment on HCC 2998, over 50 µg/mL; in the experiment on HT-29, over 50 µg/mL. Besides, the IC50 in the experiment with NCI-H460 was 17 µg/mL (≈ 52.7 µM); in the experiment with BT-549 it was 45 µg/mL (≈ 140 µM); in the experiment on OVCAR-5, over 50 µg/mL; in the experiment on SF-539, over 50 µg/mL; in the experiment on DU-145, 34 µg/mL (≈ 105 µM); in the experiment with U-937, 1.5 µg/mL (≈ 4.65 µM). The same compound yielded an IC50 with MCF7 of over 50 µg/mL. Further, the result in the experiment on HeLa [1] and in the experiment on HeLa [4] was Active. Further, the inhibition at 230 µM with HeLa [2] was 57%.
